High-throughput results from PubChem.
PvdQ acylase = P. aeruginosa PvdQ acylase inhibitors, primary screen, biochemical, fluorescence, plate reader and imaging, single point; inhibition, % at 10 µM; PvdQ acylase [Pseudomonas aeruginosa LESB58]; actives 0.063% (n = 340,000); purified PvdQ acylase; in the data active = inhibition above about 30%, passing the limit was not always enough;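 note: 0% = vehicle neutral wells and 100% = reference inhibitor wells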
PDI turbidity = inhibitors of human PDI, primary screen, biochemical, turbidity, single point, plate reader; AID 588391, 2011; inhibition, % at 10 µM; actives 0.052% (n = 350,000); PDI insulin aggregation turbidity, A650, 90 min; Protein disulfide-isomerase (Homo sapiens), P07237;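 active = mean inhibition across replicates of 30% or more, whatever share of single replicates reach that level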
Target sequence (P07237 whole entry, looked up): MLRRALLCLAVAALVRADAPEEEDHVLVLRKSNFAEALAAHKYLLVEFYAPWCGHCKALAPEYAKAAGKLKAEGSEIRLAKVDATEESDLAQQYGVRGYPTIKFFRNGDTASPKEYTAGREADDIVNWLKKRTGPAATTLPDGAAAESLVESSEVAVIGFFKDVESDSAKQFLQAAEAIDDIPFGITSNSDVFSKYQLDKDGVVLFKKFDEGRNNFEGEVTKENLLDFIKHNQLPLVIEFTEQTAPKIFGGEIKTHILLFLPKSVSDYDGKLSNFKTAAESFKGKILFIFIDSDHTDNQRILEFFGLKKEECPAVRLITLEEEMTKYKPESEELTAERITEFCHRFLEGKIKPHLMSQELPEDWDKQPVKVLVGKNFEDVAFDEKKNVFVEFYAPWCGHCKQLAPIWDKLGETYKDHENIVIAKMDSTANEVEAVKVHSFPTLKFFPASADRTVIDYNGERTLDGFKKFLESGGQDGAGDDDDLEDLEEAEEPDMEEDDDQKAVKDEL
PglD inh = C. jejuni PglD acetyltransferase inhibitors, primary screen, biochemical, DTNB colorimetric, single point; UDP-N-acetylbacillosamine N-acetyltransferase PglD (Campylobacter jejuni); purified PglD enzyme, DTNB colorimetric CoA detection; inhibition, % at 12.5 µM; actives 0.098% (n = 360,000); AID 602405, 2012; in the data active = inhibition above about 16%, passing the limit was not always enough
ERp5 block = inhibitors of ERp5-driven insulin aggregation, primary screen, biochemical, turbidity, absorbance 650 nm, single point; 90 min; inhibition, % at 9.99 µM; actives 0.05% (n = 350,000); AID 651711, 2012;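 active = mean replicate inhibition above about 25%, with every replicate also reaching it, limit read from the data, passing the limit was not always enough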
IMP-1 inhibitor = IMP-1 metallo-beta-lactamase inhibitors, primary screen, biochemical, epi-absorbance readout, Pseudomonas aeruginosa enzyme. metallo-beta-lactamase IMP-1 (Pseudomonas aeruginosa). purified IMP-1, nitrocefin hydrolysis, epi-absorbance fluorescence. inhibition, % at 5.6 µM. actives 0.45% (n = 290,000). AID 1556, 2009;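 active = inhibition above the mean plus 3 SD of all compounds in the same screening run, cut at about 4.5% in these data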;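 note: 0% = IMP-1 with DMSO and 100% = DMSO wells lacking enzyme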
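system = purified recombinant IMP-1 beta-lactamase | amount = 0.2 nM IMP-1, as dispensed | medium = HEPES buffer pH 7.1 with ZnSO4 and Brij 35 | times = 25 °C, 15 min preincubation, 25 min reaction | detection = plate fluorescence quenching by hydrolysis product, ex 480/em 530 nm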
VIM-2 inh = VIM-2 metallo-beta-lactamase inhibitors, primary screen, biochemical, epi-absorbance readout, Pseudomonas aeruginosa enzyme; purified VIM-2, nitrocefin hydrolysis, epi-absorbance fluorescence; inhibition, % at 5.6 µM; actives 0.89% (n = 290,000); AID 1527, 2009;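 active = inhibition above the mean of all tested compounds plus 3 SD, cutoff set per screening run, cut at about 7.5% in these data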;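 note: red hydrolysis product quenches plate fluorescence so inhibitors raise well fluorescence; 0% = enzyme with DMSO and 100% = DMSO without enzyme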
Active calls of the source: *; . = not tested or not shown. Hits are enriched below; roughly 1% of the tested compounds scored in any of these assays.

SMILES	PvdQ acylase	PDI turbidity	PglD inh	ERp5 block	IMP-1 inhibitor	VIM-2 inh
COc1ccc(-c2nc(C#N)c(N3CCN(C(=O)c4ccco4)CC3)o2)cc1OC	-7	-2	-1	9	7.7*	0
C[C@H](CO)N1C[C@H](C)[C@H](CN(C)Cc2ccc(-c3ccccc3)cc2)Oc2c(NS(=O)(=O)c3cccs3)cccc2C1=O	.	.	-5	-2	.	.
CCC(C)Nc1nc(-c2cccc(OC)c2O)nc2ccccc12 (stereo unspecified)	-10	-21	-5	.	-2	2
COc1ccccc1-c1cnc2c(c1)C(=O)N([C@@H](C)CO)C[C@H](C)[C@H](CN(C)Cc1ccc(F)cc1)O2	.	.	2	0	.	.
CCCNC(=O)NC[C@@H]1[C@H](c2ccc(C3=CCCC3)cc2)[C@H](CO)N1C(C)=O	.	.	1	.	.	.
CCN(CC)CCCNC(=O)c1ccc2c(SCC(=O)O)c3c(nc2c1)CCC3	.	.	.	.	-4	2
O=C(CSc1nnc(NC(=O)c2ccccc2)s1)NCC1CCCO1 (stereo unspecified)	-5	7	-3	-14	-3	11*
CSc1nnc(-c2cc[n+](C)cc2)n1CCO	-2	-7	.	-7	4.9*	-4
CCOC(=O)c1cnc(-n2nc(C)cc2C)nc1Nc1ccc(C)cc1	0	0	2	.	-3	1
CCS(=O)(=O)Nc1ccc2c(c1)OC[C@H](C)NC[C@@H](C)[C@@H](OC)CN(C)C2=O	.	.	1	.	.	.
COc1ccc(/C=C(\NC(=O)c2ccccc2)C(=O)N2CCN(C)CC2)cc1	16	-4	2	0	-2	1
N#CC1(C#N)CC(C=O)=C(N)C1(C#N)CC(=O)c1ccc(F)cc1 (stereo unspecified)	-17	-2	4	.	7.5*	-1
O=C(COc1ccc2c3c(c(=O)oc2c1)CCC3)N1CCCC1	6	-10	2	-1	-3	9.8*
C[C@@H]1CCCCO[C@H](CN(C)C(=O)CCCN(C)C)[C@H](C)CN([C@@H](C)CO)C(=O)c2cc(NC(=O)c3ccccc3)ccc2O1	.	.	1	-1	.	.
O=S(=O)(c1ccccc1)N1CCC(n2nnc3cc(F)ccc32)CC1	8	-9	4	-8	0	2
c1ccc(Cn2nnc3c(Nc4ccc5c(c4)OCO5)nc(C4CC4)nc32)cc1	-10	66*	.	.	-4	-2
C=CCn1cc(/C=N/NC(=O)COc2cccc3cccnc23)c2ccccc21	-8	1	.	5	2	9.3*
C[C@@H]1CCCCO[C@@H](CN(C)C(=O)c2ccccc2)[C@H](C)CN([C@H](C)CO)C(=O)c2cc(NS(=O)(=O)c3cn(C)cn3)ccc2O1	.	.	-2	-1	.	.
CSc1ccccc1NC(=O)c1cc(-c2cccnc2)nc2ccc(Br)cc12	-9	-3	-1	-2	6.3*	-1
Cc1ccc([N+](=O)[O-])cc1NC(=S)NC(=O)C(C)(C)C	0	9	4	.	5.1*	3
CC(C)NC(=O)N(C)C[C@H]1Oc2ncc(C#CC3CCCC3)cc2C(=O)N([C@@H](C)CO)C[C@@H]1C	.	.	-3	-3	.	.
Cc1c(OC(C)C(=O)N[C@H](C(=O)O)c2ccccc2)ccc2c3c(c(=O)oc12)CCCC3 (stereo partly specified)	1	.	-1	-2	-4	7.8*
Cc1cc(=O)n2c3ccccc3n(C)c2n1	-9	15	3	0	0	10*
c1ccc(-c2nnc3sc(-c4ccncc4)nn23)cc1	-11	-3	.	.	-3	9.0*
COc1ccc(NC(=O)CCC(=O)c2cccs2)cc1S(=O)(=O)Nc1ccccc1Cl	2	-2	4	.	5.2*	-2
O=C(Nc1ncc([N+](=O)[O-])s1)c1cccc([N+](=O)[O-])c1	39*	2	2	3	-4	-2
CCCCc1n[nH]c(=S)n1Cc1ccccc1	0	0	-1	2	-3	7
C[C@@H]1CCCCO[C@H](CN(C)S(=O)(=O)c2cn(C)cn2)[C@@H](C)CN([C@H](C)CO)C(=O)c2cc(NC(=O)Nc3ccccc3)ccc2O1	.	.	1	0	.	.
